A selection: hits, their analogues and other compounds. The true share with any hit is near 2.2%.
GalR3 antag: GalR3 antagonists in HEK293 cells, primary screen, cell-based, fluorescence readout; inhibition, % at 3 µM; HEK293 GalR3-CNG cAMP membrane potential fluorescence; galR3 body fused to GalR1 C-terminus; 360,000 compounds, 0.44% hits;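 active = inhibition above the screen-wide average plus 3 SD, cut at about 13% in these data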;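 note: forskolin and galanin both at EC90 stimulate the cells; cAMP rise reported by CNG channel membrane potential dye signal; 0% = forskolin plus galanin with DMSO and 100% = forskolin alone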
NR2E3 ag-1: inhibitors of NR2E3-RetCOR corepressor binding, primary screen, NR2E3 agonist project, biochemical, TR-FRET, GST-NR2E3, biotin-RetCOR; Photoreceptor-specific nuclear receptor (Homo sapiens), Q9Y5X4; 1536-well; inhibition of corepressor binding, % at 4.78 µM; 320,000 compounds, 0.12% hits; AID 2300, 2010;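 active = percent inhibition above the cutoff of mean plus 3 SD of all tested compounds, set per screening campaign, cut at about 20% in these data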;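 note: 0% = DMSO wells and 100% = biotin wells as full block of FRET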
Target sequence (Q9Y5X4 whole entry, looked up): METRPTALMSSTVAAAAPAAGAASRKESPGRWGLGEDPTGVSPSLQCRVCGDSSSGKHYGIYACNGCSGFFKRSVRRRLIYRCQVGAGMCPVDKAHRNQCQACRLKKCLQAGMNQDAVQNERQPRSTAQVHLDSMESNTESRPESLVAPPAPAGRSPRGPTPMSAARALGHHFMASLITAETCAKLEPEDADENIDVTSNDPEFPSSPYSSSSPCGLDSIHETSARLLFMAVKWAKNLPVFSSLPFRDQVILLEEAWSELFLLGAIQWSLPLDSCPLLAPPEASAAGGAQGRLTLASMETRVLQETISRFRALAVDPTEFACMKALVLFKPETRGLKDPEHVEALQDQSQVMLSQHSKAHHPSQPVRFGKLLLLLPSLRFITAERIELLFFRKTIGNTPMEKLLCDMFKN
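Material – GST-tagged NR2E3 plus biotinylated RetCOR corepressor · Quantity – NR2E3 fusion 1.35 nM · Times – 5 h incubation at 4 °C · Medium – pH 7.5 Tris-based buffer · Technique – TR-FRET, Eu(K)-anti-GST donor, streptavidin-D2 acceptor, ex 340, em 617/671 nm · Benchmarks – high control biotin, low control 0.6% DMSO · Format – 1536-well plates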
NR2E3 ag-2: NR2E3 agonists in two-hybrid cells, primary screen, cell-based, luminescence, CHO-S, Gal4-NCOR/VP16-NR2E3; luciferase; inhibition of corepressor binding, % at 3.98 µM; 360,000 compounds, 0.35% hits; AID 602229, 2012;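 active = inhibition above the mean of all tested compounds plus 3 SD, cut at about 70% in these data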;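 note: 0% = DMSO with NR2E3 transfected cells and 100% = cells lacking NR2E3 construct; higher means lower luciferase signal from less NR2E3 corepressor binding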
SMARCA2 activ: SMARCA2 (BRM) function activators, primary screen, cell-based, luminescence, high throughput. activation, % at 9.1 µM. MG213 cells, MMTV-luciferase reporter, dexamethasone, overnight. 370,000 compounds, 1% hits; in the data active = activation above about 7.8%;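 note: 0% = vehicle wells and 100% = reference activator wells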
COUP-TFII inh: NR2F2 transcriptional activity inhibitors, primary screen, cell-based, luciferase reporter, HEK293T, luminescence; COUP transcription factor 2 (Homo sapiens), P24468; HEK293T NGFI-A luciferase reporter; inhibition, % at 8.6 µM; 370,000 compounds, 0.7% hits;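 active = inhibition above a per-plate cutoff, mean inhibition of test wells between control levels plus 3 SD, cut at about 38% in these data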;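 note: cells cotransfected with COUP-TFII expression vector driving the NGFI-A reporter; 0% = median of COUP-TF2 test wells and 100% = reporter-only cells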
SMARCA2 act conf: SMARCA2 (BRM) function activators, confirmation, cell-based, luminescence, triplicate. 3,500 compounds, 30% hits. shares compounds with SMARCA2 activ. MG213 cells, MMTV-luciferase with dexamethasone, overnight; MG213 cells expressing E1A, Rb sequestered; DMSO wells 0%, reference activator 100%. activation, % at 9.1 µM;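 active = activation above its plate's cutoff, the mean activation of tested wells plus 3 SD, cut at about 7.9% in these data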
VP16 Luc act: GAL4-VP16 luciferase reporter activation, counter-screen for SMARCA2 (BRM) activator project, cell-based, pG5luc, luminescence, high throughput | HEK293 GAL4-VP16 pG5luc reporter; scaled: DMSO wells 0%, SAHA wells 100% | 3,500 compounds, 41% hits | AID 686939, 2013 | activation, % at 9.1 µM | shares compounds with SMARCA2 activ;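 active = activation above the solvent-only control well mean plus 3 SD, averaged across control plates, cut at about 5.2% in these data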
* hit, by the source's call; · = no result given.

SMILES	GalR3 antag	NR2E3 ag-1	NR2E3 ag-2	SMARCA2 activ	COUP-TFII inh	SMARCA2 act conf	VP16 Luc act
CCC(=O)Nc1ccc(N2CCC(C)CC2)cc1	-3	1	-37	9.6*	-31	4	4
O=C(C1=C(O)C(=O)N(CCN2CCOCC2)C1c1ccc([N+](=O)[O-])cc1)c1cc2ccccc2o1 (stereo not drawn)	·	0	-13	·	·	·	·
CCc1ccc(NC(=O)CSc2nc3ncc(Br)cc3[nH]2)cc1	-6	3	-41	-3	1	·	·
Cc1cc(C)c(S(=O)(=O)N2CCOC23CCN(S(C)(=O)=O)CC3)c(C)c1	-1	·	-11	14*	4	-3	1
CC(=O)Nc1ccc(Nc2cc(C)nc3c(-c4ccc(Cl)cc4)cnn23)cc1	-3	0	-2	-2	5	·	·
COc1cc(OC)c2c(c1)O/C(=C\c1ccccc1)C2=O	-7	-3	-124	11*	-37	7	9.4*
COC(=O)[C@H](CC(C)C)N1Cc2nnn(CC3CCCCC3)c2-c2cc(F)ccc2S1(=O)=O	·	·	·	-5	-2	·	·
O=C(COc1cccc2cccnc12)Nc1nccs1	-6	0	-115	9.2*	-25	9.0*	12*
N#C/C(=C/c1ccc(N2CCOCC2)o1)C(=O)Nc1ccccc1	-2	·	-134	8.8*	-49	7	11*
Cc1ccc(N2C(=O)CCSC23C(=O)Nc2ccccc23)cc1 (stereo not drawn)	-2	0	-3	0	-2	·	·
CC(=O)OCC(=O)C1CCC2C3CC=C4CC(O)CCC4(C)C3CCC12C (stereo not drawn)	0	0	5	-4	11	·	·
Cc1ccc(CSCC(Nc2ccc(C(=O)O)cc2[N+](=O)[O-])C(=O)O)cc1 (stereo not drawn)	-2	3	-29	9.0*	8	0	-1
CCc1cccc2c(C(=O)CN3C(=O)NC4(CCCCC4)C3=O)c[nH]c12	-5	·	-2	6	-37	·	·
CC(C)Cc1ccc(C(C)C(=O)Nc2nccs2)cc1 (stereo not drawn)	-6	-3	21	-3	2	·	·
CSc1n[nH]c(-c2cccs2)n1	-6	·	·	1	-15	·	·
COc1ccc(N2CCN(C(=O)CN(C)S(=O)(=O)c3cnc[nH]3)CC2)cc1	1	-1	-18	10*	7	-3	0
CN1/C(=C\C(=O)c2cccnc2)Sc2ccccc21	-7	2	-113	13*	-36	6	9.1*
CC(=O)N[C@@H](Cc1c[nH]c2ccccc12)C(=O)OCC(=O)Nc1ccc(Cl)c(S(=O)(=O)N(C)C)c1	4	4	16	-3	6	·	·
CN(C)Cc1ccc(CNC(=O)c2ccc(Cl)c(S(=O)(=O)NC3CC3)c2)cc1	-5	2	14	9.0*	-12	0	3
O=C(NNC(=S)Nc1ccccc1)c1cccnc1	-4	1	-41	8.8*	-33	-2	5.4*
COc1cccc(C(=O)Nc2ccc3c(C)cc(=O)oc3c2)c1	-2	·	-172	13*	-59	11*	14*
CC(=O)N1CCN(S(=O)(=O)c2ccc3c(c2)oc(=O)n3C)CC1	·	·	·	-4	-20	·	·
CCOC(=O)Cc1nc(N2CCN(Cc3cccc4c3OCO4)CC2)c2c(C)c(C(=O)OCC)sc2n1	·	·	·	1	18	·	·
CNC(=S)Nc1ccc(-c2nc3ccc(C)cc3s2)cc1	-4	1	-136	5	-51	·	·
O=Cc1cn(-c2ccccc2)nc1-c1cc2ccccc2oc1=O	-4	5	-2	0	3	·	·
SMILES	GalR3 antag	NR2E3 ag-1	NR2E3 ag-2	SMARCA2 activ	COUP-TFII inh	SMARCA2 act conf	VP16 Luc act
CC(C)C[C@@H]1COc2cc(Br)ccc2S(=O)(=O)N1Cc1cn(CCC2OCCO2)nn1	·	·	·	0	-19	·	·
O=C(O)c1ccc2nc(-c3ccccc3)c(-c3ccccc3)nc2c1	-12	-2	-5	10*	19	4	2
N#C/C(=C\c1ccc([N+](=O)[O-])cc1)c1ccccn1	-4	-2	-155	10*	-10	6	6.7*
COc1ccc(OC)c(S(=O)(=O)N2CCCCC2C(=O)N2CCN(c3ccc(F)cc3)CC2)c1 (stereo not drawn)	·	·	·	-3	23	·	·
COC(=O)c1cc(-c2ccc(-c3ccccc3)c(F)c2)c(=O)n2c1CCC2	·	·	·	0	14	·	·
Cc1ccc(NC2=C/C(=N/S(=O)(=O)c3cccs3)c3ccccc3C2=O)cc1	3	2	14	-7	-24	·	·
C[C@H](O)[C@@H]1CN2CCc3c([nH]c4c(-c5ccc6c(c5)OCO6)cccc34)[C@@H]2C[C@@H]1N(C)C(=S)NCCc1ccccc1	·	·	·	-2	13	·	·
CCOC(=O)C[n+]1c(C)csc1C	2	1	4	8.6*	-13	-1	-1
O=[N+]([O-])c1ccc(OCCCN2CCC(C(O)(c3ccccc3)c3ccccc3)CC2)c(Cl)c1	·	·	·	1	-46	·	·
C=CCN(C(=O)c1csnn1)C(C(=O)NCc1ccc(F)cc1)c1sccc1C (stereo not drawn)	-10	-4	6	8.0*	0	-3	-2
Cc1ccc(C(=O)C2CCN(CC(=O)N3CC(C)CC(C)C3)CC2)cc1 (stereo not drawn)	·	·	·	-4	18	·	·
CC1(c2nnnn2Cc2ccccc2)CCCCC(=O)N1Cc1cccs1 (stereo not drawn)	·	·	·	0	3	·	·
CCCC(=O)Nc1ccc(NC(=O)c2ccco2)c(OC)c1	-7	3	-66	9.7*	-20	7	6.5*
C/C(=N\Nc1ccc(Cl)c(C(=O)O)c1)c1ccccn1	-6	-4	-102	13*	-5	3	3
COC(=O)c1ccc(OCC(=O)c2ccccc2)cc1	-3	-3	-132	12*	-29	11*	8.5*
O=C(Nc1ccc(CN2CCOCC2)cc1)c1ccc(Cl)cc1	-5	-2	-74	1	-13	·	·
O=c1c2ccccc2oc2ccc(NCCCN3CCOCC3)cc12	-8	-2	-58	6	-30	·	·

High-throughput results as filed in PubChem.
